Test results reported in ChEMBL document CHEMBL1153904, “FR290581, a novel sordarin derivative: synthesis and antifungal activity” (Bioorg Med Chem Lett, 2009).
Converted amounts (≈) assume the structure as drawn.

How the values were obtained:
[1] = test system: Candida tropicalis; test: Antifungal activity against Candida tropicalis 21005; type: functional
Outline: (§1)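 Read-out is the minimum inhibitory concentration, in µg/mL.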

[2] = Cmax in mouse at 2 mg/kg, po; type: ADME, organism-based; parameters: dose 2 mg/kg, route oral; settings: in vivo
Outline: (§2)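 Mice received a single oral dose of 2 mg/kg. Cmax is reported in µg/mL and half-life in hours.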

[3] = test system: Candida albicans; test: Antifungal activity against Candida albicans FP633 in po dosed ICR mouse candidiasis model treated after 1 hr post infection for 4 days; type: functional
Outline: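 ED50 (mg/kg) determined in a mouse systemic candidiasis model, with compound given orally.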

[4] = test system: Nakaseomyces glabratus; test: Antifungal activity against Candida glabrata ATCC 90030; type: functional; outline: as §1
[5] = test system: Candida parapsilosis; test: Antifungal activity against Candida parapsilosis ATCC 22019; type: functional; settings: Lodderomyces parapsilosis; outline: as §1
[6] = test system: Candida albicans; test: Antifungal activity against Candida albicans ATCC 90028; type: functional
[7] = test system: Candida albicans; test: Antifungal activity against fluconazole-resistant Candida albicans 22009; type: functional
[8] = test system: Cryptococcus neoformans; test: Antifungal activity against Cryptococcus neoformans TIMM 0354; type: functional; outline: as §1
[9] = test system: Candida albicans; test: Antifungal activity against Candida albicans […] in ICR mouse serum drug administered po twice a day; type: functional
Outline: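 MIC measured in mouse serum, in µg/mL.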

[10] = test system: Aspergillus fumigatus; test: Antifungal activity against Aspergillus fumigatus ATCC 204305; type: functional; outline: as §1
[11] = Half life in mouse at 2 mg/kg, po; type: ADME, organism-based; parameters: dose 2 mg/kg, route oral; settings: in vivo; outline: as §2
[12] = test system: Candida albicans; test: Antifungal activity against Candida albicans FP633 in po dosed ICR mouse assessed as kidney burden per gram of tissue at 20 mg/kg, po after 24 hrs of inoculation; type: functional
Outline: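 Mouse systemic C. albicans infection, oral dosing, n = 5 per group. Kidney fungal burden was read as log cfu per g kidney at 24 h after inoculation and expressed as the change relative to the 0 h control. Significance was tested against the 0 h control by Dunnett comparison.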

Compound	MIC [1] [µg/mL]	Cmax [2] [ng/mL]	ED50 [3] [mg/kg]	MIC [4] [µg/mL]	MIC [5] [µg/mL]	MIC [6] [µg/mL]	MIC [7] [µg/mL]	MIC [8] [µg/mL]	MIC [9] [µg/mL]	MIC [10] [µg/mL]	half-life [11] [h]	deltalog10CFU [12]
CCCC[C@@H]1C[C@H](C23C[C@@H]4[C@H](C)CC[C@H]4[C@@]4(C=O)CC2C=C(C(C)C)[C@@]34C(=O)O)O[C@H]1CN1CCC(N2C[C@@H](C)O[C@@H](C)C2)CC1	0.5 (≈ 0.783 µM)	1000	2	1 (≈ 1.57 µM)	8 (≈ 12.5 µM)	0.5 (≈ 0.783 µM)	0.5 (≈ 0.783 µM)	4 (≈ 6.26 µM)	0.25 (≈ 0.391 µM)	128 (≈ 200 µM)	3.4	-1.09
OC(Cn1cncn1)(Cn1cncn1)c1ccc(F)cc1F [FLUCONAZOLE]	0.25 (≈ 0.816 µM)			16 (≈ 52.2 µM)	1 (≈ 3.27 µM)	0.125 (≈ 0.408 µM)	128 (≈ 418 µM)	0.25 (≈ 0.816 µM)		> 128		-0.19
CO[C@H]1[C@@H](O)[C@H](O)[C@H](OC[C@@]23C[C@@H]4[C@H](C)CC[C@H]4[C@@]4(C=O)CC2C=C(C(C)C)[C@@]34C(=O)O)O[C@@H]1C [SORDARIN]	64 (≈ 130 µM)	20	> 40	64 (≈ 130 µM)	> 128	32 (≈ 65 µM)	64 (≈ 130 µM)	> 128	32 (≈ 65 µM)	> 128	0.33	
